Assay results from ChEMBL document CHEMBL4689842, “EUbOPEN Chemogenomics Library wave 1” (2021).

Test system: U2OS
Test: Multiplex assay against U2OS
Assay type: toxicity, cell-based
Conditions: human
Method in brief: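 Values for tubulin, mitochondrial-mass and membrane-permeability phenotypes are per cents of cells with healthy nuclei. These cells were identified by CellPathfinder machine-learning gating of live cells that had been stained at seeding with Hoechst33342, BioTracker Green Microtubule Cytoskeleton Dye, MitoTracker Red and Annexin V Alexa Fluor 680 and imaged on a CQ1 microscope at 37°C and 5% CO2 after compound addition. The gating first set Hoechst high-intensity objects apart from normal cells, then split normal cells into healthy, pyknosed or fragmented nuclei, and pyknosed cells into mitotic or apoptotic.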

[1] = 12 h, 1 µM, compound concentration 1 uM, replicate 1
[2] = 12 h, 1 µM, compound concentration 1 uM, replicate 2
[3] = 12 h, 10 µM, compound concentration 10 uM, replicate 1
[4] = 12 h, 10 µM, compound concentration 10 uM, replicate 2
[5] = 24 h, 1 µM, compound concentration 1 uM, replicate 1
[6] = 24 h, 1 µM, compound concentration 1 uM, replicate 2
[7] = 24 h, 10 µM, compound concentration 10 uM, replicate 1
[8] = 24 h, 10 µM, compound concentration 10 uM, replicate 2

COc1cc2c(Nc3ccc(NC(=O)c4ccccc4)cc3)ncnc2cc1OCCCN1CCOCC1
Population Apoptotic (%) [1]: 18%
Population Fragmented Nuclei (%) [1]: 8%
Population Healthy Nuclei (%) [1]: 77%
Population Hoechst High Intensity Objects (%) [1]: 1%
Population Membrane Permeable-Phenotype (%) [1]: 63%
Population Mitochondria Different-Phenotype (%) [1]: 24%
Population Mitotic Cells (%) [1]: 81%
Population Normal (%) [1]: 98%
Population Pyknosed Nuclei (%) [1]: 13%
Population Tubulin-Different-Phenotype (%) [1]: 99%
Total Cell Count [1]: 121
Population Apoptotic (%) [2]: 0%
Population Fragmented Nuclei (%) [2]: 20%
Population Healthy Nuclei (%) [2]: 74%
Population Hoechst High Intensity Objects (%) [2]: 12%
Population Membrane Permeable-Phenotype (%) [2]: 67%
Population Mitochondria Different-Phenotype (%) [2]: 14%
Population Mitotic Cells (%) [2]: 100%
Population Normal (%) [2]: 87%
Population Pyknosed Nuclei (%) [2]: 5%
Population Tubulin-Different-Phenotype (%) [2]: 92%
Total Cell Count [2]: 97
Population Apoptotic (%) [3]: 44%
Population Fragmented Nuclei (%) [3]: 5%
Population Healthy Nuclei (%) [3]: 86%
Population Hoechst High Intensity Objects (%) [3]: 3%
Population Membrane Permeable-Phenotype (%) [3]: 10%
Population Mitochondria Different-Phenotype (%) [3]: 24%
Population Mitotic Cells (%) [3]: 55%
Population Normal (%) [3]: 96%
Population Pyknosed Nuclei (%) [3]: 7%
Total Cell Count [3]: 215
Population Apoptotic (%) [4]: 0%
Population Fragmented Nuclei (%) [4]: 10%
Population Healthy Nuclei (%) [4]: 87%
Population Hoechst High Intensity Objects (%) [4]: 11%
Population Membrane Permeable-Phenotype (%) [4]: 13%
Population Mitochondria Different-Phenotype (%) [4]: 38%
Population Mitotic Cells (%) [4]: 100%
Population Normal (%) [4]: 88%
Population Pyknosed Nuclei (%) [4]: 2%
Population Tubulin-Different-Phenotype (%) [4]: 14%
Total Cell Count [4]: 115
Population Apoptotic (%) [5]: 19%
Population Fragmented Nuclei (%) [5]: 16%
Population Healthy Nuclei (%) [5]: 63%
Population Hoechst High Intensity Objects (%) [5]: 2%
Population Membrane Permeable-Phenotype (%) [5]: 48%
Population Mitochondria Different-Phenotype (%) [5]: 39%
Population Mitotic Cells (%) [5]: 80%
Population Normal (%) [5]: 97%
Population Pyknosed Nuclei (%) [5]: 19%
Population Tubulin-Different-Phenotype (%) [5]: 98%
Total Cell Count [5]: 129
Population Apoptotic (%) [6]: 26%
Population Fragmented Nuclei (%) [6]: 24%
Population Healthy Nuclei (%) [6]: 61%
Population Hoechst High Intensity Objects (%) [6]: 7%
Population Membrane Permeable-Phenotype (%) [6]: 44%
Population Mitochondria Different-Phenotype (%) [6]: 43%
Population Mitotic Cells (%) [6]: 73%
Population Normal (%) [6]: 92%
Population Pyknosed Nuclei (%) [6]: 14%
Population Tubulin-Different-Phenotype (%) [6]: 95%
Total Cell Count [6]: 108
Population Apoptotic (%) [7]: 18%
Population Fragmented Nuclei (%) [7]: 7%
Population Healthy Nuclei (%) [7]: 83%
Population Hoechst High Intensity Objects (%) [7]: 8%
Population Membrane Permeable-Phenotype (%) [7]: 13%
Population Mitochondria Different-Phenotype (%) [7]: 37%
Population Mitotic Cells (%) [7]: 81%
Population Normal (%) [7]: 91%
Population Pyknosed Nuclei (%) [7]: 9%
Population Tubulin-Different-Phenotype (%) [7]: 18%
Total Cell Count [7]: 237
Population Apoptotic (%) [8]: 25%
Population Fragmented Nuclei (%) [8]: 14%
Population Healthy Nuclei (%) [8]: 77%
Population Hoechst High Intensity Objects (%) [8]: 10%
Population Membrane Permeable-Phenotype (%) [8]: 14%
Population Mitochondria Different-Phenotype (%) [8]: 25%
Population Mitotic Cells (%) [8]: 75%
Population Normal (%) [8]: 89%
Population Pyknosed Nuclei (%) [8]: 8%
Population Tubulin-Different-Phenotype (%) [8]: 22%
Total Cell Count [8]: 115

c1ccc2oc(-c3csc(C4CCN(Cc5nc6ncccc6[nH]5)CC4)n3)cc2c1
Population Apoptotic (%) [1]: 8%
Population Fragmented Nuclei (%) [1]: 2%
Population Healthy Nuclei (%) [1]: 90%
Population Hoechst High Intensity Objects (%) [1]: 3%
Population Membrane Permeable-Phenotype (%) [1]: 12%
Population Mitochondria Different-Phenotype (%) [1]: 15%
Population Mitotic Cells (%) [1]: 91%
Population Normal (%) [1]: 96%
Population Pyknosed Nuclei (%) [1]: 6%
Population Tubulin-Different-Phenotype (%) [1]: 10%
Total Cell Count [1]: 182
Population Apoptotic (%) [2]: 25%
Population Fragmented Nuclei (%) [2]: 8%
Population Healthy Nuclei (%) [2]: 85%
Population Hoechst High Intensity Objects (%) [2]: 7%
Population Membrane Permeable-Phenotype (%) [2]: 8%
Population Mitochondria Different-Phenotype (%) [2]: 27%
Population Mitotic Cells (%) [2]: 75%
Population Normal (%) [2]: 92%
Population Tubulin-Different-Phenotype (%) [2]: 15%
Total Cell Count [2]: 141
Population Apoptotic (%) [3]: 42%
Population Fragmented Nuclei (%) [3]: 4%
Population Healthy Nuclei (%) [3]: 91%
Population Hoechst High Intensity Objects (%) [3]: 3%
Population Membrane Permeable-Phenotype (%) [3]: 9%
Population Mitochondria Different-Phenotype (%) [3]: 25%
Population Mitotic Cells (%) [3]: 57%
Population Normal (%) [3]: 96%
Population Pyknosed Nuclei (%) [3]: 3%
Population Tubulin-Different-Phenotype (%) [3]: 29%
Total Cell Count [3]: 205
Population Apoptotic (%) [4]: 25%
Population Fragmented Nuclei (%) [4]: 7%
Population Healthy Nuclei (%) [4]: 88%
Population Hoechst High Intensity Objects (%) [4]: 15%
Population Membrane Permeable-Phenotype (%) [4]: 18%
Population Mitochondria Different-Phenotype (%) [4]: 34%
Population Mitotic Cells (%) [4]: 75%
Population Normal (%) [4]: 84%
Population Pyknosed Nuclei (%) [4]: 4%
Population Tubulin-Different-Phenotype (%) [4]: 34%
Total Cell Count [4]: 114
Population Apoptotic (%) [5]: 40%
Population Fragmented Nuclei (%) [5]: 2%
Population Healthy Nuclei (%) [5]: 90%
Population Hoechst High Intensity Objects (%) [5]: 2%
Population Membrane Permeable-Phenotype (%) [5]: 7%
Population Mitochondria Different-Phenotype (%) [5]: 16%
Population Mitotic Cells (%) [5]: 60%
Population Normal (%) [5]: 97%
Population Tubulin-Different-Phenotype (%) [5]: 19%
Total Cell Count [5]: 223
Population Apoptotic (%) [6]: 25%
Population Fragmented Nuclei (%) [6]: 4%
Population Healthy Nuclei (%) [6]: 88%
Population Hoechst High Intensity Objects (%) [6]: 3%
Population Membrane Permeable-Phenotype (%) [6]: 9%
Population Mitochondria Different-Phenotype (%) [6]: 24%
Population Mitotic Cells (%) [6]: 75%
Population Normal (%) [6]: 96%
Population Pyknosed Nuclei (%) [6]: 6%
Population Tubulin-Different-Phenotype (%) [6]: 22%
Total Cell Count [6]: 181
Population Apoptotic (%) [7]: 45%
Population Fragmented Nuclei (%) [7]: 5%
Population Healthy Nuclei (%) [7]: 90%
Population Hoechst High Intensity Objects (%) [7]: 1%
Population Membrane Permeable-Phenotype (%) [7]: 5%
Population Mitochondria Different-Phenotype (%) [7]: 14%
Population Mitotic Cells (%) [7]: 54%
Population Normal (%) [7]: 98%
Population Pyknosed Nuclei (%) [7]: 3%
Total Cell Count [7]: 282
Population Apoptotic (%) [8]: 0%
Population Fragmented Nuclei (%) [8]: 4%
Population Healthy Nuclei (%) [8]: 91%
Population Hoechst High Intensity Objects (%) [8]: 9%
Population Membrane Permeable-Phenotype (%) [8]: 11%
Population Mitochondria Different-Phenotype (%) [8]: 33%
Population Mitotic Cells (%) [8]: 100%
Population Normal (%) [8]: 90%
Population Pyknosed Nuclei (%) [8]: 4%
Population Tubulin-Different-Phenotype (%) [8]: 33%
Total Cell Count [8]: 137
